Compounds with a hit are over-represented: about 2.6% of the library has one in this group of screens.
SR-BI DiI-HDL act: activators of SR-BI mediated HDL lipid uptake. CHO ldlA[mSR-BI] cells, DiI-HDL uptake fluorescence, 3 h; 100 = double the neutral-control signal. activation, % at 12.5 µM. 320,000 compounds, 0.096% hits. AID 504775;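 active = mean replicate activation of at least 60% and every replicate at or above 60%; inconclusive = mean or all-replicate condition met, but not both; inactive = mean below 60% and not all replicates reaching 60%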
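System: LDL receptor-deficient CHO ldlA cells overexpressing murine SR-BI | Timing: 3 h uptake period with compound, 37 °C | Medium: HEPES-buffered (25 mM, pH 7.4) F12 plus 0.5% BSA | Dosing: Single-point compound dose | Signal: Bottom-read fluorescence, 550/595 nm | Read-out: Retained DiI signal reflecting DiI-HDL uptake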
rRNA inh HTS: inhibitors of bacterial rRNA selective over humanized ribosomes. E. coli WT GFP vs humanized-ribosome RFP mutants, fluorescence, 24 h; stronger effect = lower value; DMSO median 0, no signal -100. GFP signal change (wild-type ribosome), % (test concentration not listed). 350,000 compounds, 1.6% hits;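 active = significant combined selectivity score with lowered wild-type GFP, culture density cut under 30%, mutant RFP and density less affected; inactive = any of these conditions unmet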
SR-BI DiI inh: mouse SR-BI HDL lipid transfer inhibition; Q61009; ldlA[mSR-BI] CHO cells, DiI-HDL uptake fluorescence, 3 h; inhibition, % at 12.5 µM; 320,000 compounds, 0.96% hits; AID 488896;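 active = mean replicate inhibition of at least 70% and a set share of replicates each scoring 70 or more; inconclusive = meets just one of the two criteria; inactive = fails both criteria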
Target sequence (Q61009 whole entry, looked up): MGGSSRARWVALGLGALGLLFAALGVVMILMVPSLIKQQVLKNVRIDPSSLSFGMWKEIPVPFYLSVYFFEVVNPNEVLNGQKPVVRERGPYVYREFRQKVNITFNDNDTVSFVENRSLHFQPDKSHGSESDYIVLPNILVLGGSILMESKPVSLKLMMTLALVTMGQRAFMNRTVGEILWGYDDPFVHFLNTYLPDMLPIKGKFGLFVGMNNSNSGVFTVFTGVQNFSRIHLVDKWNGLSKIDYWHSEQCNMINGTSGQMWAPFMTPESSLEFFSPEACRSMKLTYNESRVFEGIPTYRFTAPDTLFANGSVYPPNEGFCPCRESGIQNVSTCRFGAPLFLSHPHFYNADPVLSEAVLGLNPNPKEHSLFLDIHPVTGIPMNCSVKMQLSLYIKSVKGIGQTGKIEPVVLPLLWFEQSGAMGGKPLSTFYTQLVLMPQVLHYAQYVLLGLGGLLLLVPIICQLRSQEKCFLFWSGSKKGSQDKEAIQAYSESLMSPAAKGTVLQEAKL
PvdQ acylase: P. aeruginosa PvdQ acylase inhibition; purified PvdQ acylase, fluorescence plate reader; inhibition, % at 10 µM; 340,000 compounds, 0.063% hits; AID 488965; in the data active = inhibition above about 30%, passing the limit was not always enough; inconclusive = no clear call, values can overlap the other calls
Xi reactivation: activators of X-chromosome reactivation in mouse fibroblasts | XiGFP mouse fibroblasts, % GFP-positive cells imaging, 3 d; cells co-treated with 5-aza-dC sensitizer; scaled so ellipticine positive control = 100% | activation, % at 7.58 µM | 360,000 compounds, 0.055% hits | AID 743238;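 active = mean normalized replicate activation at least 10% and every replicate at or above 10%; inconclusive = only one of the two criteria met; inactive = mean below 10% and not all replicates reach 10%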
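Material: XiGFP fibroblasts, SV40-immortalized. Buffer or medium: DMEM plus 5-aza-dC sensitizer. Compound: single concentration per compound, delivered by pin transfer. Times: 3 days compound exposure. Controls: ellipticine 6 µM.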
dFosB activator: mouse delta FosB homodimer activation. purified delta FosB, TAMRA-CDK5 oligo fluorescence polarization; percent of positive-control signal above neutral wells. activation, % at 25 µM. 340,000 compounds, 0.99% hits. AID 493131;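 active = mean activation above about 17%, with every replicate also reaching it, limit read from the data, passing the limit was not always enough; inconclusive = only one of the two conditions met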
Large screens that a line does not name were inactive.

COC(=O)C[C@H]1CC[C@H](NS(=O)(=O)c2cn(C)cn2)[C@@H](CO)O1	none (no result: SR-BI DiI-HDL act, SR-BI DiI inh, PvdQ acylase, dFosB activator)
CC(C)Cn1c(-c2ccco2)n[nH]c1=S	none (no result: rRNA inh HTS, Xi reactivation)
O=C(Nc1ccc(Br)cc1)N1CCc2ccccc2C1	rRNA inh HTS -39
CCOc1ccc(/C=C/C2=CC(C)(C)NC(=S)N2)cc1	none
COc1ccc(C2/C=C\CN(S(=O)(=O)c3ccc(C)cc3)[C@H](Cc3ccccc3)C(=O)N2Cc2ccc(F)cc2)cc1 (stereo partly specified)	none (no result: rRNA inh HTS, Xi reactivation)
COc1ccc(C(=O)Nc2ccc(Nc3ccccc3)cc2)cc1OC	SR-BI DiI inh 79
O=S1(=O)CCOC[C@H](c2ccccc2)N1Cc1cccc(Cl)c1	PvdQ acylase 43
Cc1cc(C)c(NC(=O)CSc2nc3ccc(NC(=O)CSc4nnnn4Cc4ccccc4)cc3s2)c(C)c1	none (no result: rRNA inh HTS, Xi reactivation)
COc1cc(/C=N/Nc2cccc3cccnc23)cc(OC)c1O	rRNA inh HTS -25.8
COC(=O)CSc1nnc(CNC(=O)c2ccccc2F)n1-c1ccc(F)cc1	none
O=S(=O)(Nc1cc(Sc2cccc3cccnc23)c(O)c2ccccc12)c1ccccc1	Xi reactivation 53 (no result: SR-BI DiI-HDL act, SR-BI DiI inh, PvdQ acylase, dFosB activator)
CC(C)(C)c1ccc(OCc2ccc(C(=O)N/N=C3\CC4CC=CC34)cc2)cc1 (stereo unspecified)	SR-BI DiI inh 78.7 (no result: rRNA inh HTS, Xi reactivation)
NNc1nc2c(Cl)ccc(Cl)c2s1	rRNA inh HTS -26
Cc1c(Br)c([N+](=O)[O-])nn1CC(=O)Nc1cccc2nonc12	none
O=C(CCc1nc2ccccc2s1)OCC(=O)c1ccccc1	rRNA inh HTS -20
COc1ccc2cc(C(=O)C3CCCN(Cc4ccccn4)C3)ccc2c1 (stereo unspecified)	none
Cc1ccc(S(=O)(=O)N2[C@@H](c3ccc(F)cc3)C(C(=O)O)=CC[C@H]2c2cccc(C)c2)cc1	rRNA inh HTS -25
O=C1NC[C@H](Cc2ccc(O)cc2)N(C[C@@H]2CCCN2C[C@H](Cc2ccc(O)cc2)N2C[C@H](Cc3ccccc3)N(CCc3ccccc3)C(=O)C2=O)C1=O	none (no result: SR-BI DiI-HDL act, SR-BI DiI inh, PvdQ acylase, dFosB activator)
O=C1/C(=C/c2ccc(Br)cc2)Oc2cc(O)ccc21	none
Cc1c(C(=O)OCC(=O)N(C)c2ccccc2)oc2ccccc12	rRNA inh HTS -28
O=C(COC(=O)c1ccc(-c2ccccc2)cc1)Nc1ccccc1-c1ccccc1	none (no result: rRNA inh HTS)
Oc1c(N=Nc2ccccn2)ccc2ccccc12	SR-BI DiI inh 134 (no result: rRNA inh HTS, Xi reactivation)
CC(C)NC(=O)N(C)C[C@H]1OCCCC[C@@H](C)Oc2ccc(NC(=O)c3ccccc3)cc2C(=O)N([C@H](C)CO)C[C@@H]1C	none (no result: SR-BI DiI-HDL act, SR-BI DiI inh, PvdQ acylase, dFosB activator)
O=c1c2ccccc2nc(N/N=C/c2c(O)ccc3ccccc23)n1O	SR-BI DiI inh 129 (no result: rRNA inh HTS, Xi reactivation)
CCCc1nc(C)c2c(=O)[nH]c(-c3cc(S(=O)(=O)N4CCN(CC)CC4)ccc3OCC)nn12	none
COc1ccccc1NC(=O)C/C(N)=N/OCC(=O)Nc1cccc(Cl)c1	none (no result: rRNA inh HTS)
COc1ccccc1N(C)S(=O)(=O)c1ccc(Cl)c(C(=O)NNC(=O)c2ccccc2O)c1	SR-BI DiI inh 81
O=C(NN=Cc1c(O)ccc2ccccc12)C1CC1	rRNA inh HTS -17
COc1cc(C(=O)Nc2ccc(NC(C)=O)cc2)ccc1OCc1ccccc1	SR-BI DiI inh 78.2
Cc1ccc(C)c(-n2nnnc2Sc2nc([N+](=O)[O-])nn2C)c1	none (no result: rRNA inh HTS)
Cc1ccc(NS(=O)(=O)N(C)C)cc1	none (no result: rRNA inh HTS, Xi reactivation)
CN(C)S(=O)(=O)c1ccc(-c2ccccc2)cc1	none (no result: rRNA inh HTS, Xi reactivation)
CC(C)C[C@H]1COc2c(Cl)cccc2S(=O)(=O)N1Cc1ccc(F)cc1F	none (no result: SR-BI DiI-HDL act, SR-BI DiI inh, PvdQ acylase, dFosB activator)
COc1ccc(Nc2nc(N)c(C(=O)c3ccc(F)cc3)s2)cc1	none
CCCN1CN(Cc2ccccc2)CC2=C1CC(C)(C)CC2=O	none (no result: rRNA inh HTS, Xi reactivation)
Cc1ccc(C(=O)c2ccc([N+](=O)[O-])cc2)cc1	none (no result: rRNA inh HTS, Xi reactivation)
O=C(Nc1cnc2sccn2c1=O)c1ccccc1Cl	none (no result: rRNA inh HTS, Xi reactivation)
O=C(On1c(-c2ccccc2)nc2ccccc2c1=O)c1ccco1	none (no result: rRNA inh HTS, Xi reactivation)
O=C(N/N=C/c1ccccc1OC(F)F)c1cc(-c2ccncc2)nc2ccccc12	SR-BI DiI inh 90
CCC(C)C(=O)Nc1nc(C)c(-c2csc(Nc3cc(Cl)ccc3OC)n2)s1 (stereo unspecified)	SR-BI DiI inh 72
Cc1nn(-c2ccccc2)nc1C(=O)NNC(=O)c1cccc2ccccc12	rRNA inh HTS -21
Cc1nnc(SCC(=O)Nc2ccc(Cl)cn2)s1	none
COc1ccc2c(C)nc(Nc3nc(-c4ccccc4)cc(=O)[nH]3)nc2c1	SR-BI DiI inh 78
COc1ccc(CNCc2cccc3ccccc23)cc1	none
COc1ccc2c(c1)-c1nc(NC(=O)c3ccco3)sc1CC2	SR-BI DiI inh 78 (no result: rRNA inh HTS)
COc1ccc(CC(=O)NCc2cccc(CNC(=O)Cc3ccc(OC)c(OC)c3)c2)cc1OC	none
CC1(C)CC(=O)C2=C(C1)NC(Nc1nc3ccccc3o1)=NC2c1ccccn1 (stereo unspecified)	none (no result: SR-BI DiI-HDL act, SR-BI DiI inh)
CN(C)CCCN(C(=O)CCc1ccccc1)c1nc2c(F)cccc2s1	none (no result: rRNA inh HTS, Xi reactivation)
NS(=O)(=O)c1ccc(Sc2nc3ccccc3s2)c([N+](=O)[O-])c1	rRNA inh HTS -25.1
COc1ccc(N2CCN(C(=O)Cc3csc(NC(=O)Nc4ccccc4OC)n3)CC2)cc1	SR-BI DiI inh 80.3
Cc1cc(Cl)ccc1NC(=O)C(=O)N/N=C/c1ccc2c(c1)OCO2	none
Cc1ccc(-n2c(C)cc(/C=N/Nc3ccc([N+](=O)[O-])cn3)c2C)cc1	none (no result: rRNA inh HTS, Xi reactivation)
O=[N+]([O-])c1ccccc1Nc1c2ccccc2nc2ccccc12	SR-BI DiI inh 77
Oc1cccc(C=NN=C2c3ccccc3-c3ccccc32)c1	rRNA inh HTS -34
O=[N+]([O-])c1ccc(-c2csc(NN=C3CCCC3)n2)cc1	rRNA inh HTS -22

Assay outcomes as filed in PubChem.
